Only some compounds are listed: those with a hit (about 29% of all), similar ones and a draw of the others.
CYP2C9 activ – CYP2C9 (human) activation; P11712; activation factor at 5 µM; AID 1024; hit rate 1.4% among 96,000; recombinant CYP2C9, luciferin-H conversion, luminescence; active compounds read high; factor 1 = untreated enzyme, 0 = blocked;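 active = activation factor of 2 or more for CYP2C9 at a 5 µM dose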;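 note: 0 = sulfaphenazole-blocked wells and 1 = vehicle-only wells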
Target sequence (P11712 whole entry, looked up): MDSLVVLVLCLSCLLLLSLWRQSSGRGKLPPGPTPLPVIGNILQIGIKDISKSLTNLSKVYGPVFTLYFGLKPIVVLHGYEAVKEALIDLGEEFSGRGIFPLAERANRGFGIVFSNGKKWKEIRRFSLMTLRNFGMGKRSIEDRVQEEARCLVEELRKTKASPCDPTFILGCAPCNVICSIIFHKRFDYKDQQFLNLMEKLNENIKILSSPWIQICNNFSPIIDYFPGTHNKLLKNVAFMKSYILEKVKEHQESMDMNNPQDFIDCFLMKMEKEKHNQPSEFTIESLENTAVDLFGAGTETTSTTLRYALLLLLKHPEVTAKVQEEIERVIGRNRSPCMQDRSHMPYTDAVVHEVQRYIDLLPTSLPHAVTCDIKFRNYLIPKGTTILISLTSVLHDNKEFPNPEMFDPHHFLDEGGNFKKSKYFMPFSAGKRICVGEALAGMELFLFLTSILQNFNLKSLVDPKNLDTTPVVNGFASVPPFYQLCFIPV
CYP2C19 activ – cytochrome P450 2C19 (human) activation; P33261; recombinant CYP2C19, luciferin-H EGE luminescence; active compounds read high; 0 = fully inhibited enzyme, 1 = untreated enzyme; activation factor at 5 µM; 96,000 tested, under 10 active; AID 1025;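 active = activation factor of at least 2 at 5 µM in the primary screen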;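 note: 0 = wells with 2.5 mM tranylcypromine and 1 = vehicle-only wells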
Ecoli WT expand – growth inhibitors of E. coli BW25113 wild type | OD600 absorbance | growth inhibition, % at 100 µM | hit rate 0.15% among 98,000 | AID 710;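 active = growth inhibition above about 50% at one test dose, limit read from the data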;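 note: growth measured after 20 h incubation at 37 °C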
CYP2C19 inh – blocks human cytochrome P450 2C19 | hit rate 21% among 96,000 | CYP2C19 Supersomes, luciferin-H EGE luminescence, 30 min | inhibition, % at 5 µM;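 active = CYP2C19 inhibition above a set limit at 5 µM in the primary screen, cut at about 50% in these data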;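 note: plate controls were negative control wells for no effect and 2.5 mM tranylcypromine positive control for full effect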
CYP2C9 inh – human CYP2C9 inhibition | CYP2C9 Supersomes, luciferin-H conversion, luminescence | inhibition, % at 5 µM | hit rate 20% among 96,000;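 active = blocking of liver enzyme CYP2C9 beyond about 50% at 5 µM, limit read from the data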
tolC growth inh – blocks growth of E. coli BW25113 tolC mutant. OD615. growth inhibition, % at 10 µM (by protocol). hit rate 2.2% among 65,000. AID 573;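 active = growth inhibition at or above a cutoff equal to the mean over every tested compound plus 3 SD, cut at about 60% in these data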;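 note: growth measured after 20 h incubation at 37 °C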
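System: E. coli ΔtolC::kan strain BW25113; Buffer or medium: LB broth supplemented with 50 µg/mL kanamycin; Compound: 10 µM final, single dose; Incubation: bacterial growth with compound for 20 h at 37 °C; Signal: A615 absorbance measurement; Evaluation: growth inhibition in percent.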
The depositor's hits bear a star; . = no result given.

SMILES	CYP2C9 activ	CYP2C19 activ	Ecoli WT expand	CYP2C19 inh	CYP2C9 inh	tolC growth inh
Cc1cc(N2CCC(C(=O)N3CCN(c4cccc(C)c4C)CC3)CC2)n2ncnc2n1	1.3	1.1	-3.0	-8.9	-33.2	30.7
C=CCN(C(C)=O)C1CC(=O)N(c2ccc(OCCC)cc2)C1=O (stereo not drawn)	1	1	-9.0	-4.0	2.6	.
O=C(Cn1cc2c(n1)CCCC2)N1CCCC1	1.1	1	-1.0	-0.4	-9.9	-16.5
C=CCn1c(SCC(=O)Nc2nccs2)nnc1-c1ccco1	0.8	0.1	11.0	85.3*	22.2	.
Cc1noc(C)c1S(=O)(=O)Nc1ccc(C(=O)N2CCc3ccccc3C2)cc1	0.4	0.9	-4.0	12.7	58.9*	23.8
CCCc1ccc(Oc2cn[nH]c2-c2ccc(O)cc2O)cc1	0.1	0	8.0	96.4*	88.9*	100.0*
O=S(=O)(c1cccs1)N1CCN(CC(O)COC2CCCc3ccccc32)CC1 (stereo not drawn)	0.4	0.7	3.0	34.0	62.0*	9.6
CC(C)C[C@H](NC(=O)OC(C)(C)C)C(=O)N/N=C/C1=Cc2ccccc2OC1C (stereo partly drawn)	0.6	0.9	-6.0	7.6	41.8	.
COCCN1C(=O)c2ccccc2C(C(=O)NCCCN2CCCC2=O)C1c1c[nH]c2ccccc12 (stereo not drawn)	.	.	8.0	.	.	-3.7
Cc1cc2nc(-c3cccc(NC(=O)c4ccc(Br)o4)c3C)oc2cc1C	0.5	0.8	-11.0	19.2	50.3*	8.9
O=C(CSc1ccccn1)N1CCN(c2ccccc2)CC1	0.6	0	2.0	99.2*	44.8	-4.2
CCN(C(=O)c1cn(C)c(=O)c2cc(OC)c(OC)cc12)c1cc(OC)ccc1OC	1	1	6.0	-3.0	-2.3	-4.4
C=CCSc1ncccc1C(=O)O	0.9	0.9	2.0	6.8	9.8	-1.3
O=C(CSc1nnc(-c2ccccc2)o1)n1c2c(c3ccccc31)CCCC2	1.2	0.8	-11.0	20.7	-18.8	8.2
CCNC(=S)NS(=O)(=O)c1ccc(Cl)cc1	0.8	1	5.0	3.8	16.8	.
O=C(Nc1ccccc1Cl)N1CCN(c2ccccn2)CC1	.	.	-2.0	.	.	-6.1
Fc1ccc(-c2csc3nnc(SCc4cccnc4)n23)cc1	0.9	0.2	13.0	83.1*	10.2	-8.8
CC(C)Oc1snc(Cl)c1C(N)=O	1.1	0.9	6.0	14.6	-11.3	-17.2
CSc1nc(C2CC2)cc(-c2cccs2)c1C#N	1.2	0.9	-12.0	5.0	-16.0	-5.2
CC(=O)NC(CCS(C)(=O)=O)C(=O)Nc1cccc(C)c1C (stereo not drawn)	1.1	1	8.0	-2.9	-10.7	-15.9
CC1CN(C(=O)c2ccc(COCC(F)(F)F)o2)CC(C)O1 (stereo not drawn)	1.2	1	0.0	4.3	-18.7	-7.1
COC(=O)c1ccnc(/C=N/O)c1	.	.	4.0	.	.	3.1
CC(C)n1c(CNC(=O)c2ccccc2)nc2ccccc21	1	0.1	-2.0	86.0*	2.2	19.0
CCOC(=O)C(C)n1nc(/C=C/c2ccccc2)ccc1=O (stereo not drawn)	0.3	0.7	0.0	28.3	71.1*	.
CS(=O)(=O)N(Cc1ccc(Cl)cc1)c1ccc(C(=O)NCCC2=CCCCC2)cc1	0.9	1.1	-4.0	-11.6	6.4	.
SMILES	CYP2C9 activ	CYP2C19 activ	Ecoli WT expand	CYP2C19 inh	CYP2C9 inh	tolC growth inh
CCCCC(=O)N/N=C/c1ccc(Sc2cccc3cccnc23)o1	0.4	0.5	5.0	47.2	57.4*	.
CC(Nc1c([N+](=O)[O-])c(=O)oc2ccccc12)C(Cl)c1ccccc1 (stereo not drawn)	0.7	0	0.0	97.4*	32.6	.
Cc1cc2ncn(C3CC(=O)N(Cc4ccc(N5CCCC5=O)cc4)C3=O)c2cc1C (stereo not drawn)	0.6	0.7	1.0	30.2	37.0	-5.5
O=C(Cc1ccccc1)NCCc1cccc(Cl)c1	0.5	0.3	-3.0	71.4*	47.5	.
O=C(c1ccc(Cl)cc1)c1cn[nH]c1-c1ccccc1O	0.1	0	8.0	95.2*	86.5*	.
Cc1cc(-n2c(C)cc(C(=O)CSc3nc4ccccc4c(=O)n3Cc3ccco3)c2C)no1	1	1	4.0	2.2	-4.8	19.2
C=C(C)Cn1c(SCC(=O)O)nc2c1c(=O)[nH]c(=O)n2C	1.1	1.1	2.0	-10.4	-5.9	-9.3
Cc1cc(C)c2cc(CN(Cc3nnnn3C3CCCCC3)CC3CCCO3)c(=O)[nH]c2c1 (stereo not drawn)	0.4	0.1	1.0	85.8*	55.2*	24.2
CCn1c(=O)n(CC(=O)Nc2cc(OC)c(OC)c(OC)c2)c(=O)c2ccccc21	0.8	0.8	-5.0	18.9	17.7	.
CCOC(=O)C1C2C=CC3(CN(C4CCCC4)C(=O)C13)O2 (stereo not drawn)	1.1	0.9	1.0	11.2	-10.0	-22.4
O=C(CSc1nnc2scc(-c3ccccc3)n12)Nc1ccc2c(c1)OCCO2	0.5	0.6	-11.0	35.4	52.9*	59.0
CC1Cc2ccccc2N1CC(=O)NC(=O)NCc1ccco1 (stereo not drawn)	0.4	0.2	4.0	83.2*	55.2*	15.6
CC(c1ccccc1)N1C(=O)c2ccccc2C1O (stereo not drawn)	0.9	0.3	9.0	66.0*	7.6	.
CCOC(=O)c1c(C)[nH]c(C(=O)CSc2ccccc2)c1C	0	0.2	-11.0	84.3*	96.4*	14.9
COc1ccccc1CNC(=O)CCn1c(=O)oc2ccccc21	1.4	0.3	0.0	71.9*	-43.3	-10.3
CC1=Nc2ccccc2/C1=C\c1nc(-c2ccccc2)oc1O	0.1	0.6	-17.0	42.2	95.0*	.
CCOC(=O)CNC(=O)CSc1nc2nc(C)c(Br)cc2[nH]1	0.4	0.4	4.0	60.0*	60.8*	2.5
CCOC(=O)c1cnn(-c2ccc(Cl)cc2)c1C1CCN(C(=O)OC(C)(C)C)CC1	0.2	0.1	1.0	88.9*	84.7*	.
Cc1ccccc1CSc1nc2c(c(=O)[nH]1)CCCC2	0.4	0.9	-4.0	6.8	60.0*	.

Screening results as filed in PubChem.
